Reference: ChEMBL document CHEMBL1150119, “Cytotoxic germacranolides from Inula verbascifolia subsp. methanea” (J Nat Prod, 2002)
In brackets after ≈: the same amount, converted by molar mass.

Key:
Type in all cases: functional, cell-based
HT-29 = assay: Cytotoxicity against human HT-29 cells after 48 hrs by MTT assay; settings: HT-29, 48 h
In short: (§1)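 Adherent human tumor cells kept in DMEM with 10% FBS, penicillin and streptomycin, at 37 °C under 5% CO₂ and 85% humidity, and subcultured with trypsin-EDTA. Cells were seeded at 5000/well and compounds in DMSO were added 24 h later. After 48 h, medium was swapped for MTT (1 mg/mL final, serum-free phenol-red-free RPMI) for 4 h. Formazan was dissolved in 2-propanol and read at 550 nm against 690 nm reference.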

[1] = Cytotoxicity against human HRT18 cells after 48 hrs by MTT assay; settings: HRT-18, 48 h; in short: as §1
PC-3 = assay: Cytotoxicity against human PC3 cells after 48 hrs by MTT assay; settings: PC-3, 48 h; in short: as §1
LNCaP = assay: Cytotoxicity against human LNCAP cells expressing androgen receptor after 48 hrs by MTT assay; in short: as §1
MCF7 = assay: Cytotoxicity against human MCF7 cells expressing estrogen receptor after 48 hrs by MTT assay; settings: MCF7, 48 h; in short: as §1
HCT-116 = assay: Cytotoxicity against human HCT116 cells after 48 hrs by MTT assay; settings: HCT-116, 48 h; in short: as §1

Q: Which results are given for `C=C1C(=O)O[C@@H]2[C@H]3O[C@]3(C)CC/C=C(\C)[C@@H](OC(=O)CC(C)(O)CC)C[C@@H]12` (some centres undefined)?
A: IC50 (HT-29): 11.7 µg/mL (≈ 30.9 µM); IC50 [1]: 8.75 µg/mL (≈ 23.1 µM); IC50 (PC-3): 15.7 µg/mL (≈ 41.5 µM); IC50 (LNCaP): 30.2 µg/mL (≈ 79.8 µM); IC50 (MCF7): > 40 µg/mL; IC50 (HCT-116): 7.1 µg/mL (≈ 18.8 µM)

Q: Which IC50 (HT-29) does the source give for `C=C1C(=O)O[C@@H]2[C@H]3O[C@]3(C)CC/C=C(\C)[C@@H](OC(=O)C(C)C(C)O)C[C@@H]12` (some centres undefined) here?
A: 11.7 µg/mL (≈ 32.1 µM)

Q: What about the IC50 [1] of the same compound?
A: 13.4 µg/mL (≈ 36.8 µM)

Q: And the IC50 (PC-3)?
A: 11.3 µg/mL (≈ 31 µM)

Q: And the IC50 (LNCaP)?
A: 25.4 µg/mL (≈ 69.7 µM)

Q: And the IC50 (MCF7)?
A: > 40 µg/mL

Q: And the IC50 (HCT-116)?
A: 0.39 µg/mL (≈ 1.07 µM)

Q: Which IC50 (HT-29) does the source give for `C=C1C(=O)O[C@@H]2[C@H]3O[C@]3(C)CC/C=C(\C)[C@@H](OC(=O)CC(C)(C)O)C[C@@H]12` here?
A: 17.5 µg/mL (≈ 48 µM)

Q: What about the IC50 [1] of the same compound?
A: 14.9 µg/mL (≈ 40.9 µM)

Q: What about the IC50 (PC-3) of the same compound?
A: 18.2 µg/mL (≈ 49.9 µM)

Q: What about the IC50 (LNCaP) of the same compound?
A: 34.2 µg/mL (≈ 93.8 µM)

Q: What about the IC50 (MCF7) of the same compound?
A: > 40 µg/mL

Q: And the IC50 (HCT-116)?
A: 14.1 µg/mL (≈ 38.7 µM)

Q: Which IC50 (HT-29) does the source give for `COc1cccc2c1C(=O)c1c(O)c3c(c(O)c1C2=O)C[C@@](O)(C(C)=O)C[C@@H]3O[C@H]1C[C@H](N)[C@H](O)[C@H](C)O1.Cl` [DAUNORUBICIN HYDROCHLORIDE] here?
A: 0.072 µg/mL

Q: What about the IC50 [1] of the same compound?
A: 0.11 µg/mL

Q: What about the IC50 (PC-3) of the same compound?
A: 0.23 µg/mL

Q: And the IC50 (LNCaP)?
A: 0.011 µg/mL

Q: And the IC50 (MCF7)?
A: 0.12 µg/mL

Q: What about the IC50 (HCT-116) of the same compound?
A: 0.28 µg/mL
